Source: ChEMBL document CHEMBL1131069 (J Med Chem, 1998)

Columns and labels:
[1] = Apparent IC50 value by [3H]batrachotoxinin-A-20-alpha-benzoate-binding test performed in rat brain synaptosomes; assay type: subcellular
In short: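 Rat brain synaptosomes, about 400 µg protein per assay, incubated 2 h at 37 °C, pH 7.4, in choline chloride/HEPES/glucose/KCl medium with 10 nM [³H]batrachotoxinin-A-20α-benzoate and scorpion venom. Stopped with cold-free choline chloride/HEPES/CaCl₂/MgSO₄ washes, filtered on GF/B, bound radioactivity counted. Protein by Bradford. Apparent IC50 from quadruplicate measurements, mean ± SD.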

Rattus norvegicus [2] = assay: Anticonvulsant ED50 activity by MES test in rats dosed orally; assay type: functional; details: po
In short: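 Male Sprague-Dawley rats (100-150 g) dosed orally. ED50 is the dose protecting 50% of animals against maximal electroshock-induced seizures. […]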

Rattus norvegicus [3] = assay: Toxicity was determined in rats at a dose of 30 mg/kg after 4 hour. (+ denotes activity in 0-25% of administered animals).; assay type: functional, organism-based; set-up: dose 30 mg/kg
In short: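 Male Sprague-Dawley rats given a single oral dose of 30 mg/kg and assessed for toxicity 4 h after dosing, with at least four animals per time point. Score is the fraction of animals affected (+ 0-25%); - means no toxicity.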

[4] = Neurotoxicity determined at 30 minutes after the administration of compound by rotarod test.(- denotes activity at 300 mg/kg); assay type: toxicity, organism-based; set-up: dose 300 mg/kg; details: mouse, in vivo, 0.5 h
In short: (§1)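 Male CF-1 mice dosed ip at 30, 100 or 300 mg/kg and tested 30 min or 4 h later on a 1-in. knurled rod turning at 6 rpm. A deficit was failure to stay on the rod for 1 min in each of three trials. Coding: ++ 100, + 300 mg/kg; - means none at 300 mg/kg.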

Mus musculus [5] = assay: Anticonvulsant activity determined at 4 hours after the administration of compound using MES test.(++= signify activity at 100 mg/kg); assay type: functional, organism-based; set-up: dose 100 mg/kg
In short: (§2)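 Male CF-1 albino mice (18-25 g) dosed intraperitoneally at 30, 100 or 300 mg/kg. Protection against maximal electroshock-induced seizures was scored 30 min or 4 h after dosing.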

Rattus norvegicus [6] = assay: Anticonvulsant activity was determined in rats at a dose of 30 mg/kg after 1 hour by MES test. (+ denotes activity in 0-25% of administered animals).; assay type: functional, organism-based; set-up: dose 30 mg/kg
[7] = Neurotoxicity determined at 4 hours after the administration of compound by rotarod test (- denotes activity at 300 mg/kg); assay type: toxicity, organism-based; set-up: dose 300 mg/kg; details: mouse, in vivo; in short: as §1
Mus musculus [8] = assay: Anticonvulsant activity determined at 30 minutes after the administration of compound using MES test. (++= signify activity at 100 mg/kg); assay type: functional, organism-based; set-up: dose 100 mg/kg; in short: as §2
Rattus norvegicus [9] = assay: Anticonvulsant activity was determined in rats at a dose of 30 mg/kg after 4 hour by MES test. (+ denotes activity in 0-25% of administered animals).; assay type: functional, organism-based; set-up: dose 30 mg/kg
Rattus norvegicus [10] = assay: Anticonvulsant activity was determined in rats at a dose of 30 mg/kg after 4 hour by MES test. (++++ denotes activity in 75-100% of administered animals); assay type: functional, organism-based; set-up: dose 30 mg/kg
Rattus norvegicus [11] = assay: Anticonvulsant activity was determined in rats at a dose of 30 mg/kg after 1 hour by MES test. (++++ denotes activity in 75-100% of administered animals); assay type: functional, organism-based; set-up: dose 30 mg/kg
Mus musculus [12] = assay: Anticonvulsant activity determined at 4 hours after the administration of compound using sc Ptz test.(+ = signify activity at 300 mg/kg); assay type: functional, organism-based; set-up: dose 300 mg/kg
In short: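 Male CF-1 mice (18-25 g) dosed ip at 30, 100 or 300 mg/kg. Pentylenetetrazol in 0.9% NaCl was injected sc at 0.01 mL/g. Tests were run 30 min or 4 h after dosing.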

[13] = Neurotoxicity determined at 4 hours after the administration of compound by rotarod test(+ = signify activity at 300 mg/kg); assay type: toxicity, organism-based; set-up: dose 300 mg/kg; details: mouse, in vivo; in short: as §1
Mus musculus [14] = assay: Anticonvulsant activity determined at 30 minutes after the administration of compound using MES test.(++= signify activity at 100 mg/kg); assay type: functional, organism-based; set-up: dose 100 mg/kg; in short: as §2
Rattus norvegicus [15] = assay: Anticonvulsant activity was determined in rats at a dose of 30 mg/kg after 2 hour by MES test. (+ denotes activity in 0-25% of administered animals).; assay type: functional, organism-based; set-up: dose 30 mg/kg
[16] = Neurotoxicity determined at 30 minutes after the administration of compound by rotarod test.(+ = signify activity at 300 mg/kg); assay type: toxicity, organism-based; set-up: dose 300 mg/kg; details: mouse, in vivo, 0.5 h; in short: as §1
Rattus norvegicus [17] = assay: Anticonvulsant activity was determined in rats at a dose of 30 mg/kg after 4 hour by MES test. (++ denotes activity in 25-50% of administered animals).; assay type: functional, organism-based; set-up: dose 30 mg/kg
Rattus norvegicus [18] = assay: Anticonvulsant activity was determined in rats at a dose of 30 mg/kg after 1 hour by MES test. (++ denotes activity in 25-50% of administered animals).; assay type: functional, organism-based; set-up: dose 30 mg/kg
[19] = Neurotoxicity determined at 4 hours after the administration of compound by rotarod test(- denotes activity at 300 mg/kg); assay type: toxicity, organism-based; set-up: dose 300 mg/kg; details: mouse, in vivo; in short: as §1

Row | Structure (SMILES) | IC50 [1] [µM] | ED50 (Rattus norvegicus [2]) [µmol/kg] | Activity (Rattus norvegicus [3]) | Activity [4] | Activity (Mus musculus [5]) | Activity (Rattus norvegicus [6]) | Activity [7] | Activity (Mus musculus [8]) | Activity (Rattus norvegicus [9]) | Activity (Rattus norvegicus [10]) | Activity (Rattus norvegicus [11]) | Activity (Mus musculus [12]) | Activity [13] | Activity (Mus musculus [14]) | Activity (Rattus norvegicus [15]) | Activity [16] | Activity (Rattus norvegicus [17]) | Activity (Rattus norvegicus [18]) | Activity [19]
1 | O=C1NC(=O)C(c2ccccc2)(c2ccccc2)N1 [PHENYTOIN] | 0.86 | 121 | – | – | – | – | – | – | – | – | – | – | – | – | – | – | – | – | –
2 | Cc1cccc(C)c1N1C(=O)c2ccc(O)cc2C1=O | 1.86 | 369 | activity in 0-25% of administered animals | activity in 0-25% of administered animals | activity in 0-25% of administered animals | activity in 0-25% of administered animals | activity in 0-25% of administered animals | activity in 0-25% of administered animals | activity in 0-25% of administered animals | – | – | – | – | – | – | – | – | – | –
3 | Cc1cccc(C)c1N1C(=O)c2ccc([N+](=O)[O-])cc2C1=O | 184 | 131 | – | Activity at 300 mg/kg | Activity at 300 mg/kg | – | – | Activity at 300 mg/kg | – | ++ | ++ | Activity at 300 mg/kg | Activity at 300 mg/kg | – | – | – | – | – | –
4 | Cc1cccc(C)c1N1C(=O)c2ccc(Cl)cc2C1=O | 47.8 | 354 | – | – | activity in 0-25% of administered animals | – | activity in 0-25% of administered animals | – | – | – | – | – | – | activity in 0-25% of administered animals | activity in 0-25% of administered animals | activity in 0-25% of administered animals | activity in 0-25% of administered animals | – | –
5 | Cc1cccc(C)c1N1C(=O)c2ccccc2C1=O | 161 | 231 | – | activity in 0-25% of administered animals | – | – | – | – | – | – | – | – | – | activity in 0-25% of administered animals | activity in 0-25% of administered animals | – | – | activity in 0-25% of administered animals | activity in 0-25% of administered animals
